# According to ChEMBL document CHEMBL3784993, “Synthesis and anticancer activity of some 5-fluoro-2'-deoxyuridine phosphoramidates” (Bioorg Med Chem, 2016):
# Tests used:
# HeLa [1] = assay: Cytotoxicity against human HeLa cells after 72 hrs by SRB assay; format: functional, cell-based
# Summary of the method: (§1)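 SRB protein-stain assay. Cells were seeded at about 10,000 per well and grown 24 h to a partial monolayer. They were then exposed for 72 h at 37 °C (5% CO2, 90% RH) to six concentrations: 0.1, 0.2, 1, 2, 10 and 20 µM. Final DMSO was ≤0.1%. Cells were TCA-fixed and stained with 0.4% SRB, and OD was read at 490 nm. Survival was expressed versus untreated cells. Cytarabine served as internal standard, with three experiments.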
# KB = assay: Cytotoxicity against human KB cells after 72 hrs by SRB assay; format: functional, cell-based; summary of the method: as §1
# MCF7 [2] = assay: Cytotoxicity against human MCF7cells after 72 hrs by SRB assay; format: functional, cell-based; details: MCF7, 72 h
# HepG2 [3] = assay: Cytotoxicity against human HepG2 cells after 72 hrs by SRB assay; format: functional, cell-based; details: HepG2, 72 h
# [4] = Cytotoxicity against HDF cells after 72 hrs by SRB assay; format: cell-based; details: Homo sapiens
# HeLa [5] = assay: Selectivity index, ratio of IC50 for HDF cells to IC50 for human HeLa cells; format: functional
# Summary of the method: (§2)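 SI is calculated as the IC50 in normal human dermal fibroblasts (HDF) divided by the IC50 in the respective cancer line. Both values come from 72 h SRB assays. SD is from three independent experiments.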
# [6] = Selectivity index, ratio of IC50 for HDF cells to IC50 for human KB cells; format: functional; summary of the method: as §2
# MCF7 [7] = assay: Selectivity index, ratio of IC50 for HDF cells to IC50 for human MCF7 cells; format: functional; summary of the method: as §2
# HepG2 [8] = assay: Selectivity index, ratio of IC50 for HDF cells to IC50 for human HepG2 cells; format: functional; summary of the method: as §2
# 143B [9] = assay: Selectivity index, ratio of IC50 for HDF cells to IC50 for human 143B cells; format: functional; summary of the method: as §2
# 143B [10] = assay: Cytotoxicity against human 143B cells after 72 hrs by SRB assay; format: functional, cell-based; summary of the method: as §1
# 143B [11] = assay: Cytotoxicity against human thymidine kinase deficient 143B cells after 72 hrs by SRB assay; format: functional, cell-based; summary of the method: as §1
# HeLa [12] = assay: Cytotoxicity against human HeLa cells after 72 hrs in presence of human recombinant cytochrome P450 isoform mixture by SRB assay; format: functional, cell-based
SMILES,IC50 (HeLa [1]),IC50 (KB),IC50 (MCF7 [2]),IC50 (HepG2 [3]),IC50 [4],Ratio IC50 (HeLa [5]),Ratio IC50 [6],Ratio IC50 (MCF7 [7]),Ratio IC50 (HepG2 [8]),Ratio IC50 (143B [9]),IC50 (143B [10]),IC50 (143B [11]),IC50 (HeLa [12])
COC(=O)[C@H](C)NP(=O)(OC[C@H]1O[C@@H](n2cc(F)c(=O)[nH]c2=O)C[C@@H]1OC(=O)OC(C)(C)C)Oc1ccccc1 (stereo partly specified),8.34 µM,8.34 µM,6.29 µM,9.28 µM,17.5 µM,–,–,–,–,–,–,–,–
COC(=O)[C@H](C)NP(=O)(OC[C@H]1O[C@@H](n2cc(F)c(=O)[nH]c2=O)C[C@@H]1O)Oc1ccc(Cl)cc1 (stereo partly specified),4.11 µM,4.22 µM,4.54 µM,6.65 µM,18.4 µM,4.49,4.37,4.06,2.77,4.58,4.03 µM,8.67 µM,–
[N-]=[N+]=NCCCNP(=O)(OC[C@H]1O[C@@H](n2cc(F)c(=O)[nH]c2=O)C[C@@H]1O)Oc1ccc(Cl)cc1 (stereo partly specified),22.2 µM,22.6 µM,27 µM,22.6 µM,41 µM,–,–,–,–,–,–,–,13.5 µM
CC(C)(C)OC(=O)O[C@H]1C[C@H](n2cc(F)c(=O)[nH]c2=O)O[C@@H]1COP(=O)(NCCCCN=[N+]=[N-])Oc1ccc(Cl)cc1 (stereo partly specified),36 µM,35.6 µM,35.4 µM,58.9 µM,48.3 µM,–,–,–,–,–,–,–,17.7 µM
C=CCNP(=O)(OC[C@H]1O[C@@H](n2cc(F)c(=O)[nH]c2=O)C[C@@H]1OC(=O)OC(C)(C)C)Oc1ccc(Cl)cc1 (stereo partly specified),19.1 µM,16.5 µM,12.8 µM,17 µM,27.2 µM,–,–,–,–,–,–,–,–
O=c1[nH]c(=O)n([C@H]2C[C@H](O)[C@@H](CO)O2)cc1F [FLOXURIDINE],–,–,–,8.91 µM,13.1 µM,2.01,1.5,1.07,1.47,2.17,6.02 µM,14.1 µM,–
CCCCNP(=O)(OC[C@H]1O[C@@H](n2cc(F)c(=O)[nH]c2=O)C[C@@H]1O)Oc1ccc(Cl)cc1 (stereo partly specified),> 100 µM,> 100 µM,> 100 µM,> 100 µM,> 100 µM,–,–,–,–,–,–,–,> 100 µM
CC(C)(C)OC(=O)O[C@H]1C[C@H](n2cc(F)c(=O)[nH]c2=O)O[C@@H]1COP(=O)(NCCCN=[N+]=[N-])Oc1ccc(Cl)cc1 (stereo partly specified),52.5 µM,54.9 µM,58.5 µM,46.9 µM,57.2 µM,–,–,–,–,–,–,–,24.1 µM
COC(=O)[C@H](C)NP(=O)(OC[C@H]1O[C@@H](n2cc(F)c(=O)[nH]c2=O)C[C@@H]1O)Oc1ccccc1 (stereo partly specified),23.5 µM,18 µM,29.1 µM,25.9 µM,43.1 µM,–,–,–,–,–,–,–,–
COC(=O)[C@H](C)NP(=O)(OC[C@H]1O[C@@H](n2cc(F)c(=O)[nH]c2=O)C[C@@H]1OC(=O)OC(C)(C)C)Oc1ccc(Cl)cc1 (stereo partly specified),1.65 µM,1.54 µM,2.56 µM,3.47 µM,6.21 µM,3.76,4.03,2.39,1.66,4.11,1.51 µM,3.07 µM,–
CC(C)(C)OC(=O)O[C@H]1C[C@H](n2cc(F)c(=O)[nH]c2=O)O[C@@H]1COP(=O)(NCC(F)(F)F)Oc1ccc(Cl)cc1 (stereo partly specified),14.6 µM,14.6 µM,4.05 µM,18.8 µM,37.1 µM,–,–,–,–,–,0.28 µM,2.01 µM,–
C=CCNP(=O)(OC[C@H]1O[C@@H](n2cc(F)c(=O)[nH]c2=O)C[C@@H]1O)Oc1ccc(Cl)cc1 (stereo partly specified),89.3 µM,38.7 µM,94.5 µM,96.7 µM,92.1 µM,–,–,–,–,–,–,–,–
C#CCNP(=O)(OC[C@H]1O[C@@H](n2cc(F)c(=O)[nH]c2=O)C[C@@H]1O)Oc1ccc(Cl)cc1 (stereo partly specified),10.6 µM,25.3 µM,12 µM,24.5 µM,31 µM,–,–,–,–,–,3.61 µM,3.9 µM,–
Nc1ccn([C@@H]2O[C@H](CO)[C@@H](O)[C@@H]2O)c(=O)n1 [CYTARABINE],–,–,–,2.86 µM,4.99 µM,1.41,1.23,1.31,1.75,2.42,2.06 µM,16.9 µM,–
CNP(=O)(OC[C@H]1O[C@@H](n2cc(F)c(=O)[nH]c2=O)C[C@@H]1OC(=O)OC(C)(C)C)Oc1ccc(Cl)cc1 (stereo partly specified),7.27 µM,7.28 µM,8.18 µM,6.55 µM,12.4 µM,–,–,–,–,–,6.72 µM,13.1 µM,–
Oc1ccc(Cl)cc1 [PARACHLOROPHENOL],1680 µM,1450 µM,1880 µM,1700 µM,1850 µM,–,–,–,–,–,–,–,–
O=c1[nH]c(=O)n([C@H]2C[C@H](O)[C@@H](COP(=O)(NCC(F)(F)F)Oc3ccc(Cl)cc3)O2)cc1F (stereo partly specified),3.09 µM,1.93 µM,1.82 µM,3.48 µM,4.19 µM,1.36,2.17,2.3,1.2,2.33,1.8 µM,2.51 µM,–
CC(C)(C)OC(=O)O[C@H]1C[C@H](n2cc(F)c(=O)[nH]c2=O)O[C@@H]1CO,63.5 µM,75.9 µM,64.2 µM,80.4 µM,> 100 µM,–,–,–,–,–,18 µM,47 µM,–
C#CCNP(=O)(OC[C@H]1O[C@@H](n2cc(F)c(=O)[nH]c2=O)C[C@@H]1OC(=O)OC(C)(C)C)Oc1ccc(Cl)cc1 (stereo partly specified),4.36 µM,4.37 µM,4.71 µM,3.66 µM,7.21 µM,1.65,1.65,1.53,1.97,2.39,3.02 µM,3.62 µM,–
O=c1[nH]cc(F)c(=O)[nH]1 [FLUOROURACIL],–,–,–,6.6 µM,7.02 µM,1.13,1.45,1.08,1.06,0.54,13 µM,16.3 µM,–
CCNP(=O)(OC[C@H]1O[C@@H](n2cc(F)c(=O)[nH]c2=O)C[C@@H]1O)Oc1ccc(Cl)cc1 (stereo partly specified),8.19 µM,8.21 µM,19.4 µM,5.39 µM,16.3 µM,–,–,–,–,–,2.41 µM,16 µM,–
CNP(=O)(OC[C@H]1O[C@@H](n2cc(F)c(=O)[nH]c2=O)C[C@@H]1O)Oc1ccc(Cl)cc1 (stereo partly specified),5.78 µM,4.45 µM,4.44 µM,9.34 µM,11.8 µM,2.05,2.66,2.66,1.27,5.58,2.12 µM,12.7 µM,–
